Measurements: ChEMBL document CHEMBL1275441, “Effect of impaired renal function on the pharmacokinetics of tomopenem (RO4908463/CS-023), a novel carbapenem” (Antimicrob Agents Chemother, 2008)

Experiments:
Homo sapiens [1] = assay: Drug excretion in human with creatinine clearance of 30-49 ml/min at 1500 mg, iv administered as single dose after 24 hrs; type: ADME, organism-based; conditions: in vivo
How it was run: (§1)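 After a single 1,500 mg i.v. infusion over 60 min, urine was collected 0–6, 6–12 and 12–24 h post-dose, with volume and pH recorded. Aliquots were mixed 1:1 with 0.5 M MOPS, protected from light and frozen at −70°C. Parent and metabolite were assayed by a validated method. CLR = Ae24/plasma AUC24. n = 8 per group, mean ± SD.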

Homo sapiens [2] = assay: Drug metabolism in human with creatinine clearance of => 80 ml/min assessed as RO4957463 AUC (infinity) at 1500 mg, iv administered as single dose measured after 60 mins; type: ADME, organism-based; set-up: dose 1500 mg, route intravenous, time infinity; conditions: in vivo, 1 h
How it was run: (§2)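 Single 1,500 mg i.v. infusion over 60 min, eight subjects per renal-function group (creatinine clearance by Cockcroft-Gault at screening). Blood was sampled predose and at 1–48 h, and the plasma was stabilized 1:1 with 0.5 M MOPS pH 6.0, kept from light and frozen at −70°C. Parent and metabolite were measured by a validated bioanalytical method. Noncompartmental analysis: t1/2 = ln2/λz from ≥3 terminal points, Cmax/Tmax from raw data, ratio = AUC∞ metabolite/parent.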

[3] = Renal clearance in human with creatinine clearance of 50-79 ml/min at 1500 mg, iv administered as single dose after 24 hrs; type: ADME, organism-based, Kidney; conditions: in vivo, read-out: CL_renal (converted)
How it was run: (§3)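 Single 1,500 mg i.v. infusion over 60 min, with 8 subjects per renal-function group (CL_CR by Cockcroft-Gault at screening). Urine was collected at 0–6, 6–12 and 12–24 h, volume and pH recorded, and aliquots mixed 1:1 with 0.5 M MOPS. Samples were frozen at −70°C, protected from light, and assayed by a validated method. CL_R = A_e24/AUC₂₄.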

[4] = Renal clearance in human with creatinine clearance of =< 30 ml/min at 1500 mg, iv administered as single dose after 24 hrs; type: ADME, organism-based, Kidney; conditions: in vivo, read-out: CL_renal (converted); how it was run: as §3
[5] = Volume of distribution in healthy human at 700 mg, iv administered as single dose; type: ADME, organism-based; conditions: in vivo
[6] = Volume of distribution at steady state in human with creatinine clearance of 50-79 ml/min at 1500 mg, iv administered as single dose measured after 60 mins; type: ADME, organism-based; conditions: in vivo, read-out: Vdss
How it was run: (§4)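 Eight subjects per CL_CR group (Cockcroft-Gault) received 1,500 mg i.v. over 60 min. Plasma was sampled predose and from 1 to 48 h, mixed with equal-volume 0.5 M MOPS pH 6.0, frozen at −70°C light-protected, and assayed by a validated method. Parameters were derived noncompartmentally from actual times, with T_max taken from raw data as a median and CL/V_ss as means ± SD.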

[7] = AUC (infinity) in human with creatinine clearance of 50-79 ml/min at 1500 mg, iv administered as single dose measured after 60 mins; type: ADME, organism-based; set-up: dose 1500 mg, route intravenous, time infinity; conditions: plasma; how it was run: as §2
[8] = Cmax in human with creatinine clearance of =< 30 ml/min at 1500 mg, iv administered as single dose measured after 60 mins; type: ADME, organism-based; set-up: dose 1500 mg, route intravenous; conditions: in vivo; how it was run: as §2
[9] = Apparent half-life in human with creatinine clearance of 50-79 ml/min at 1500 mg, iv administered as single dose; type: ADME, organism-based; conditions: in vivo; how it was run: as §2
[10] = Volume of distribution at steady state in human with creatinine clearance of =< 30 ml/min at 1500 mg, iv administered as single dose measured after 60 mins; type: ADME, organism-based; conditions: in vivo, read-out: Vdss; how it was run: as §4
[11] = AUC (infinity) in human with creatinine clearance of =< 30 ml/min at 1500 mg, iv administered as single dose measured after 60 mins; type: ADME, organism-based; set-up: dose 1500 mg, time infinity, route intravenous; conditions: plasma; how it was run: as §2
Homo sapiens [12] = assay: Drug metabolism in human with creatinine clearance of 50-79 ml/min assessed as RO4957463 AUC (infinity) at 1500 mg, iv administered as single dose measured after 60 mins; type: ADME, organism-based; set-up: dose 1500 mg, time infinity, route intravenous; conditions: in vivo, 1 h; how it was run: as §2
Homo sapiens [13] = assay: Drug metabolism in human with creatinine clearance of =< 30 ml/min assessed as RO4957463 apparent half life at 1500 mg, iv administered as single dose; type: ADME, organism-based; conditions: in vivo; how it was run: as §2
[14] = Tmax in human with creatinine clearance of =< 30 ml/min at 1500 mg, iv administered as single dose; type: ADME, organism-based; conditions: in vivo; how it was run: as §4
[15] = Total clearance in human with creatinine clearance of => 80 ml/min at 1500 mg, iv administered as single dose measured after 60 mins; type: ADME, organism-based; conditions: in vivo; how it was run: as §4
Homo sapiens [16] = assay: Drug metabolism in human with creatinine clearance of 50-79 ml/min assessed as RO4957463 apparent half life at 1500 mg, iv administered as single dose; type: ADME, organism-based; conditions: in vivo; how it was run: as §2
Homo sapiens [17] = assay: Drug excretion in human with creatinine clearance of 50-79 ml/min at 1500 mg, iv administered as single dose after 24 hrs; type: ADME, organism-based; conditions: in vivo; how it was run: as §1
[18] = Renal clearance in human with creatinine clearance of => 80 ml/min at 1500 mg, iv administered as single dose after 24 hrs; type: ADME, organism-based, Kidney; conditions: in vivo, read-out: CL_renal (converted); how it was run: as §3
[19] = Apparent half-life in human with creatinine clearance of => 80 ml/min at 1500 mg, iv administered as single dose; type: ADME, organism-based; conditions: in vivo; how it was run: as §2
[20] = Dose normalized excretion in human with creatinine clearance of =< 30 ml/min at 1500 mg, iv administered as single dose after 24 hrs; type: ADME, organism-based; conditions: in vivo, read-out: Activity; how it was run: as §1
Homo sapiens [21] = assay: Drug metabolism in human with creatinine clearance of =< 30 ml/min assessed as RO4957463 AUC (infinity) at 1500 mg, iv administered as single dose measured after 60 mins; type: ADME, organism-based; set-up: dose 1500 mg, time infinity, route intravenous; conditions: in vivo, 1 h; how it was run: as §2
Homo sapiens [22] = assay: Drug metabolism in human with creatinine clearance of =< 30 ml/min assessed as RO4957463 Cmax at 1500 mg, iv administered as single dose measured after 60 mins; type: ADME, organism-based; set-up: dose 1500 mg, route intravenous; conditions: in vivo, 1 h; how it was run: as §2
Homo sapiens [23] = assay: Drug metabolism in human with creatinine clearance of 30-49 ml/min assessed as RO4957463 Tmax at 1500 mg, iv administered as single dose; type: ADME, organism-based; conditions: in vivo; how it was run: as §2
[24] = Total clearance in human with creatinine clearance of 30-49 ml/min at 1500 mg, iv administered as single dose measured after 60 mins; type: ADME, organism-based; conditions: in vivo; how it was run: as §4
[25] = Tmax in human with creatinine clearance of => 80 ml/min at 1500 mg, iv administered as single dose; type: ADME, organism-based; conditions: in vivo; how it was run: as §4
Homo sapiens [26] = assay: Drug metabolism in human with creatinine clearance of 30-49 ml/min assessed as RO4957463 apparent half life at 1500 mg, iv administered as single dose; type: ADME, organism-based; conditions: in vivo; how it was run: as §2
Homo sapiens [27] = assay: Ratio of RO4957463 AUC (infinity) to compound AUC (infinity)) in human with creatinine clearance of =< 30 ml/min at 1500 mg, iv administered as single dose measured after 60 mins; type: ADME, organism-based; conditions: in vivo, 1 h; how it was run: as §2
[28] = Volume of distribution at steady state in human with creatinine clearance of 30-49 ml/min at 1500 mg, iv administered as single dose measured after 60 mins; type: ADME, organism-based; conditions: in vivo, read-out: Vdss; how it was run: as §4
Homo sapiens [29] = assay: Drug metabolism in human with creatinine clearance of 30-49 ml/min assessed as RO4957463 Cmax at 1500 mg, iv administered as single dose measured after 60 mins; type: ADME, organism-based; set-up: dose 1500 mg, route intravenous; conditions: in vivo, 1 h; how it was run: as §2
[30] = Total clearance in human with creatinine clearance of 50-79 ml/min at 1500 mg, iv administered as single dose measured after 60 mins; type: ADME, organism-based; conditions: in vivo; how it was run: as §4
[31] = Total clearance in human with creatinine clearance of =< 30 ml/min at 1500 mg, iv administered as single dose after 60 mins after 60 mins; type: ADME, organism-based; conditions: in vivo; how it was run: as §4

## C[C@@H](O)[C@H]1C(=O)N2C(C(=O)O)=C(S[C@H]3C[C@@H](C(=O)N4CC[C@H](NC(=O)CNC(=N)N)C4)N(C)C3)[C@H](C)[C@H]12 [TOMOPENEM]
Homo sapiens [1]
  Activity: 939 mg
Homo sapiens [2]
  AUC: 18.5 µg·h/mL
[3]
  CL renal at 24 h: 61.3 mL/min
[4]
  CL renal at 24 h: 9.83 mL/min
[5]
  Vd: 17 L
[6]
  Vd: 16.2 L
[7]
  AUC(0-inf): 304 µg·h/mL
[8]
  Cmax: 116 µg/mL
[9]
  half-life: 3 h
[10]
  Vd: 16.4 L
[11]
  AUC(0-inf): 1040 µg·h/mL
Homo sapiens [12]
  AUC: 37.3 µg·h/mL
Homo sapiens [13]
  t1/2: 25.3 h
[14]
  Tmax: 1.02 h
[15]
  clearance: 135 mL/min
Homo sapiens [16]
  t1/2: 5.02 h
Homo sapiens [17]
  Activity: 1090 mg
[18]
  CL renal at 24 h: 77.2 mL/min
[19]
  half-life: 2.23 h
[20]
  dose excreted at 24 h: 41.2%
Homo sapiens [21]
  AUC: 490 µg·h/mL
Homo sapiens [22]
  Cmax: 9.63 µg/mL
Homo sapiens [23]
  Tmax: 5 h
[24]
  clearance: 51 mL/min
[25]
  Tmax: 1 h
Homo sapiens [26]
  t1/2: 8.32 h
Homo sapiens [27]
  Ratio: 0.49
[28]
  Vd: 17.2 L
Homo sapiens [29]
  Cmax: 5.24 µg/mL
[30]
  clearance: 84.7 mL/min
[31]
  clearance: 25.3 mL/min
